pIC50, pKi: −log10 of the molar value.

Series [1] concerns the target T1, Steroid 17-alpha-hydroxylase/17,20 lyase (Homo sapiens, UniProt P05093).
T1 sequence (P05093 whole entry): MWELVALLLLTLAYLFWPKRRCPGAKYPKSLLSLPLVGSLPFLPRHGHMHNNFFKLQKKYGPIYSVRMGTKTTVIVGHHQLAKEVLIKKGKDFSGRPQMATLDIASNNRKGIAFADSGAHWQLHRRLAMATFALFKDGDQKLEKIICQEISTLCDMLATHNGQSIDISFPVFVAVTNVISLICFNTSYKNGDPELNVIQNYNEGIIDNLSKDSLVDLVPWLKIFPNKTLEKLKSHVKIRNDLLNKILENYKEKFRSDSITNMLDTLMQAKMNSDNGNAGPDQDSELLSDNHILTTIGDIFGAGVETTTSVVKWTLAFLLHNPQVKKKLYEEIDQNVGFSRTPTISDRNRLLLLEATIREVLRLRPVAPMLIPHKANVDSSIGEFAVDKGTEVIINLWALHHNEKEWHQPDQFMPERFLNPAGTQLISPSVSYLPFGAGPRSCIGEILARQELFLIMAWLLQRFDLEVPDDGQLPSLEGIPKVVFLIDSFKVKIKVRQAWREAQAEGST
The experiment in a line: Inhibition of human CYP17 expressed in Escherichia coli. In short, it runs like this: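 Whole-cell assay: intact Escherichia coli cells expressing human CYP17 used as the enzyme source; inhibition expressed as IC50.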

Series [2] concerns Plasma. The experiment in a line: Retention time in mouse plasma by reverse phase HPLC method. The format is ADME, cell-free. In a few lines: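 Mouse plasma from male SCID mice dosed s.c. at 50 or 100 mg/kg, analysed by validated reverse-phase HPLC with an internal standard. Analyte resolved from the internal standard, a metabolite and endogenous plasma components. Calibration linear; inter- and intra-assay variability under 10%; detection limit 100 ng/mL.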

The target of series [3] is T1, Steroid 17-alpha-hydroxylase/17,20 lyase. The series can be described thus: Inhibition of human CYP17 up to 10 uM using 17alpha-hydroxypregnenolone substrate relative to control. In short, it runs like this: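 CYP17 assay with 17α-hydroxypregnenolone substrate at 10 μM (Km 560 nM). Screening used 150 nM inhibitor, tested up to 10 μM. Values are the mean ± SDM of at least two experiments.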

For series [4] the target is unchanged. The experiment in a line: Inhibition of human CYP17 using 17alpha-hydroxypregnenolone substrate.
A short description of series [5]: Growth inhibition of human castration-resistant prostate cancer cells. The format is functional, cell-based. Particulars: Cancer cell lines; call rule not given here.
Series [6] in a line: Cmax in SCID mouse at 50 mg/kg, sc. Particulars: in vivo. The format is ADME, organism-based. On the set-up: dose 50 mg/kg, route subcutaneous. In short, it runs like this: (§1)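 Male SCID mice were dosed subcutaneously at 50 or 100 mg/kg. Plasma levels were measured by reverse-phase HPLC against an internal standard, with a detection limit of 100 ng/mL and inter- and intra-assay variability under 10%. Parameters were calculated noncompartmentally from the plasma concentration–time profile.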

The test system of series [7] is Mus musculus. The series can be described thus: Volume of distribution in SCID mouse at 100 mg/kg, sc. On the set-up: dose 100 mg/kg, route subcutaneous. Particulars: in vivo. The format is ADME, organism-based. In short, it runs like this:
as §1

For series [8], the system named is Mus musculus. The experiment in a line: Elimination half life in SCID mouse at 100 mg/kg, sc. Particulars: in vivo. The format is ADME, organism-based. Also noted: dose 100 mg/kg, route subcutaneous. In short, it runs like this: as §1
The subject of series [9] is Plasma. The experiment in a line: Drug metabolism in mouse plasma assessed as retention time of metabolite by reverse phase HPLC method. The format is ADME, cell-free. In a few lines: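 Mouse plasma was analysed by reverse-phase HPLC after subcutaneous dosing. The parent compound, an internal standard, the metabolite and endogenous components were resolved by retention time.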

The test system of series [10] is LAPC4. The experiment in a line: Antitumor activity against human LAPC4 cells xenografted in SCID mouse assessed as reduction in tumor volume at 0.15 mmol/kg, sc dosed twice daily starting 1 day after tumor cell inoculation and measured after 16 weeks of treatment. The format is functional. In short, it runs like this: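 3 × 10^7 LAPC-4 cells were injected subcutaneously into the dorsal flank of male SCID mice. From 1 day after inoculation, mice received 0.15 mmol/kg s.c. twice daily, alongside vehicle and castrated groups. The dose was cut by 78.6% for one interval, then resumed. Tumour volume was measured weekly, and percent change was computed after 16 weeks.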

Series [11] in a line: Clearance in SCID mouse at 50 mg/kg, sc. On the set-up: dose 50 mg/kg, route subcutaneous. The format is ADME, organism-based. Particulars: in vivo. In a few lines: as §1
A short description of series [12]: Tmax in SCID mouse at 50 mg/kg, sc. The format is ADME, organism-based. Also noted: dose 50 mg/kg, route subcutaneous. Particulars: in vivo. In a few lines: as §1
Series [13] can be described thus: AUC in SCID mouse at 50 mg/kg, sc. Also noted: dose 50 mg/kg, route subcutaneous. Particulars: plasma. The format is ADME, organism-based. In short, it runs like this:
as §1

Series [14] deals with Mus musculus. The series can be described thus: Volume of distribution in SCID mouse at 50 mg/kg, sc. The format is ADME, organism-based. Also noted: dose 50 mg/kg, route subcutaneous. Particulars: in vivo. In short, it runs like this: as §1
Series [15] can be described thus: AUC in SCID mouse at 100 mg/kg, sc. The format is ADME, organism-based. Also noted: dose 100 mg/kg, route subcutaneous. Particulars: plasma. In short, it runs like this:
as §1

Series [16] relates to LAPC4. The series can be described thus: Antitumor activity against human LAPC4 cells xenografted in SCID mouse assessed as tumor volume at 0.13 mmol/kg, sc dosed twice daily (reference value: 2410.28 mm3). The format is functional. In general terms: A xenograft is tissue or cells of one species grown in another, often human tumour cells in immunodeficient mice.
Series [17] concerns LAPC4. The experiment in a line: Antitumor activity against human LAPC4 cells xenografted in SCID mouse with castration assessed as regression of tumor volume at 0.13 mmol/kg, sc dosed twice daily. The format is functional.
For series [18], the system named is LAPC4. The experiment in a line: Antitumor activity against human LAPC4 cells xenografted in SCID mouse assessed as regression of tumor volume at 0.13 mmol/kg, sc dosed twice daily. The format is functional.
Series [19] concerns Mus musculus. The series can be described thus: Drug elimination constant in SCID mouse at 50 mg/kg, sc. Particulars: in vivo. The format is ADME, organism-based. Also noted: dose 50 mg/kg, route subcutaneous. In short, it runs like this: as §1
Series [20] is described as follows: Mean residence time in SCID mouse at 50 mg/kg, sc. Particulars: in vivo. Also noted: dose 50 mg/kg, route subcutaneous. The format is ADME, organism-based. In a few lines: as §1
The nature of series [21]: Mean residence time in SCID mouse at 100 mg/kg, sc. The format is ADME, organism-based. On the set-up: dose 100 mg/kg, route subcutaneous. Particulars: in vivo. In a few lines: as §1
Series [22] is described as follows: Cmax in SCID mouse at 100 mg/kg, sc. The format is ADME, organism-based. Also noted: dose 100 mg/kg, route subcutaneous. Particulars: in vivo. In a few lines: as §1
The nature of series [23]: Tmax in SCID mouse at 100 mg/kg, sc. The format is ADME, organism-based. Also noted: dose 100 mg/kg, route subcutaneous. Particulars: in vivo. In a few lines: as §1
Series [24] deals with Mus musculus. The experiment in a line: Elimination half life in SCID mouse at 50 mg/kg, sc. The format is ADME, organism-based. On the set-up: dose 50 mg/kg, route subcutaneous. Particulars: in vivo. In short, it runs like this: as §1

Broadly, the pIC50 is the negative decadic logarithm of the IC50, by convention in mol/L. Higher therefore signals a small IC50. The molecule `C[C@]12CC[C@H](O)CC1=CC[C@@H]1[C@@H]2CC[C@]2(C)C(n3ccnc3)=CC[C@@H]12` gave a pIC50 in series [1] of 7.30. For the same molecule, in the series with Plasma [2], the Retention_time came to 11.5 min.
Consider `C[C@]12CC[C@H](O)CC1=CC[C@@H]1[C@@H]2CC[C@]2(C)C(n3nccn3)=CC[C@@H]12`, for which, in [3], the “inhibition (INH)” value is “Not Active”.
Still for that read-out and setting: the result for `C[C@]12CC[C@H](O)CC1=CC[C@@H]1[C@@H]2CC[C@]2(C)C(n3ncnn3)=CC[C@@H]12` reads “Not Active”.
Turning to `C[C@]12CC[C@H](O)CC1=CC[C@@H]1[C@@H]2CC[C@]2(C)C(n3cnnn3)=CC[C@@H]12`, the “inhibition (INH)” value in [3] was “Not Active”.
The term pKi denotes the Ki on a negative log10 scale, so that one unit is a factor of ten. In series [4], `C[C@]12CCC(=O)C=C1CC[C@@H]1[C@@H]2CC[C@]2(C)C(n3cncn3)=CC[C@@H]12` gave a pIC50 of 7.26 and a pKi of 7.39.
Consider `CC(O)(CS(=O)(=O)c1ccc(F)cc1)C(=O)Nc1ccc(C#N)c(C(F)(F)F)c1` (centres undefined) [BICALUTAMIDE], for which, in series [5], the pIC50 is 4.74.
One may read the Cmax as the peak of the concentration-time curve. Usually inhibition in vivo stands for the relative decrease from the control value, in per cent. As usually defined, the CL/F is clearance divided by bioavailability, as obtained after extravascular dosing. As usually defined, the Tmax is the time from dosing to the highest level. In general, AUC refers to concentration integrated over time. Low values mean less exposure, high ones more exposure. A word on the MRT: it is the average time that molecules of a dose stay in the body. Turning to `C[C@]12CC[C@H](O)CC1=CC[C@@H]1[C@@H]2CC[C@]2(C)C(n3cnc4ccccc43)=CC[C@@H]12` [GALETERONE], the Cmax in series [6] is 16800 ng/mL; in [22] it was 32200 ng/mL. The Vd turned out to be 3.27639 L/kg in the series with Mus musculus [7] and 2.09899 L/kg in the series on Mus musculus [14]. The results for the “beta t1/2” value in the series on Mus musculus [8] and with Mus musculus [24] were 36.6 min and 44.17 min, respectively. For the same molecule, the Retention_time came to 17.3 min in the series with Plasma [9] and 21.6 min in the series with Plasma [2]. The inhibition in vivo at 150 µmol/kg with LAPC4 [10] was found to be 93.8%. Also, the negative logarithm of the IC50 (pIC50) in series [5] is 5.54. Also, the CL/F in [11] is 33.1 mL/min/kg. Besides, the Tmax in series [12] and in [23] was 30 min each time. Moreover, the AUC was 24000 ng·h/mL in series [13] and 30200 ng·h/mL in [15]. The Activity in the series on LAPC4 [16] is 6.94 mm3. Further, the inhibition in vivo at 130 µmol/kg is 60.7% with LAPC4 [17] and 26.6% in the series on LAPC4 [18]. Further, the Kel in the series on Mus musculus [19] turned out to be 0.942 h⁻¹. For the same molecule, the MRT in series [20] was 65.4 min; in series [21] it was 60.5 min.

The values above are taken from ChEMBL document CHEMBL3414506 (J Med Chem, 2015).
